Experimental data as given in ChEMBL document CHEMBL1250473, “Synthesis and primary cytotoxicity evaluation of new 5-benzylidene-2,4-thiazolidinedione derivatives” (2010).

How the values were obtained:
Format in all cases: functional
KB = test: Cytotoxicity against human KB cells after 48 hrs by SRB; conditions: for TGI: read-out: pTGI
Outline: (§1)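 Cells kept in RPMI 1640 with 10% FBS and 2 mM L-glutamine, plated at 5000 cells/well and incubated 24 h at 37 °C, 5% CO2. A time-zero plate was TCA-fixed at dosing. DMSO stocks were diluted in medium into four 10-fold concentrations, 10^-4 to 10^-7 M. Exposure lasted 48 h continuously, then cells were fixed in cold TCA, stained with 0.4% SRB and eluted with 10 mM Tris. A540 was read. GI50 = [(Ti−Tz)/(C−Tz)]×100 = 50; TGI from Ti = Tz.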

MCF7 = test: Cytotoxicity against human MCF7 cells after 48 hrs by SRB; conditions: MCF7, 48 h; for TGI: read-out: pTGI; outline: as §1
HOP-62 = test: Cytotoxicity against human HOP62 cells after 48 hrs by SRB; conditions: HOP-62, 48 h; for TGI: read-out: pTGI; outline: as §1
K562 = test: Cytotoxicity against human K562 cells after 48 hrs by SRB; conditions: K562, 48 h; for TGI: read-out: pTGI; outline: as §1
PC-3 = test: Cytotoxicity against human PC3 cells after 48 hrs by SRB; conditions: PC-3, 48 h; for TGI: read-out: pTGI; outline: as §1
HepG2 = test: Cytotoxicity against human HepG2 cells after 48 hrs by SRB; conditions: HepG2, 48 h; for TGI: read-out: pTGI; outline: as §1
[1] = Cytotoxicity against human Gurav cells after 48 hrs by SRB; conditions: for TGI: read-out: pTGI; outline: as §1

Structure (SMILES) | GI50 (KB) | TGI (KB) | GI50 (MCF7) | TGI (MCF7) | GI50 (HOP-62) | TGI (HOP-62) | GI50 (K562) | TGI (K562) | GI50 (PC-3) | TGI (PC-3) | GI50 (HepG2) | TGI (HepG2) | GI50 ([1]; Homo sapiens, Gurav, 48 h) | TGI ([1]; Homo sapiens, Gurav, 48 h) | GI50 [1]
Cc1c(NC(=O)COc2ccc(/C=C3\SC(=O)NC3=O)cc2)c(=O)n(-c2ccccc2)n1C | > 100 µM | > 100 µM | > 100 µM | > 100 µM | 0.186 µM | > 100 µM | > 100 µM | > 100 µM | > 100 µM | > 100 µM | > 100 µM | > 100 µM | > 100 µM | > 100 µM | 
Cc1cc(NC(=O)COc2ccc(/C=C3\SC(=O)NC3=O)cc2)no1 | > 100 µM | > 100 µM | 39.8 µM | > 100 µM | > 100 µM | > 100 µM | 2.75 µM | > 100 µM | > 100 µM | > 100 µM | > 100 µM | > 100 µM | 38.9 µM | > 100 µM | 
Cc1cnc(NC(=O)COc2ccc(/C=C3\SC(=O)NC3=O)cc2)s1 | > 100 µM | > 100 µM | > 100 µM | > 100 µM | 30.9 µM | > 100 µM | 2.24 µM | > 100 µM |  |  | > 100 µM | > 100 µM |  |  | 
O=C(COc1ccc(/C=C2\SC(=O)NC2=O)cc1)Nc1cccc(C(F)(F)F)c1 | 2.24 µM | > 100 µM |  |  | > 100 µM | > 100 µM | 0.191 µM | > 100 µM | 2.51 µM | > 100 µM | > 100 µM | > 100 µM |  |  | 
O=C1NC(=O)/C(=C\c2ccc(OCC(=O)N3C(=O)c4ccccc4S3(=O)=O)cc2)S1 | > 100 µM | > 100 µM | 37.2 µM | > 100 µM | > 100 µM | > 100 µM | 2.69 µM | > 100 µM | > 100 µM | > 100 µM | > 100 µM | > 100 µM | 31.6 µM | > 100 µM | 
O=C(COc1ccc(/C=C2\SC(=O)NC2=O)cc1)Nc1ncc([N+](=O)[O-])s1 | > 100 µM | > 100 µM | > 100 µM | > 100 µM | > 100 µM | > 100 µM | > 100 µM | > 100 µM | > 100 µM | > 100 µM | > 100 µM | > 100 µM | > 100 µM | > 100 µM | 
COc1cccc2c1C(=O)c1c(O)c3c(c(O)c1C2=O)C[C@@](O)(C(=O)CO)C[C@@H]3O[C@H]1C[C@H](N)[C@H](O)[C@H](C)O1 [DOXORUBICIN] | < 0.1 µM |  |  |  |  |  | 2.57 µM | > 100 µM |  |  | < 0.1 µM |  | 0.158 µM |  | 0.107 µM
O=C(COc1ccc(/C=C2\SC(=O)NC2=O)cc1)Nc1ccccn1 | > 100 µM | > 100 µM | 29.5 µM | > 100 µM | 2.29 µM | > 100 µM | > 100 µM | > 100 µM | 29.5 µM | > 100 µM | > 100 µM | > 100 µM | > 100 µM | > 100 µM | 
O=C(COc1ccc(/C=C2\SC(=O)NC2=O)cc1)Nc1nc2ccccc2s1 | > 100 µM | > 100 µM | 25.1 µM | > 100 µM |  |  | > 100 µM | > 100 µM | 28.2 µM | > 100 µM | > 100 µM | > 100 µM | > 100 µM | > 100 µM | 
O=C1NC(=O)/C(=C/c2ccc(OCC(=O)N3c4ccccc4Sc4ccccc43)cc2)S1 | > 100 µM | > 100 µM | 29.5 µM | > 100 µM |  |  | > 100 µM | > 100 µM | 29.5 µM | > 100 µM | > 100 µM | > 100 µM | > 100 µM | > 100 µM | 
CCCCC1=NC2(CCCC2)C(=O)N1C(=O)COc1ccc(/C=C2/SC(=O)NC2=O)cc1 | > 100 µM | > 100 µM | 28.2 µM | > 100 µM | 29.5 µM | > 100 µM | > 100 µM | > 100 µM | > 100 µM | > 100 µM | > 100 µM | > 100 µM | > 100 µM | > 100 µM | 
